# Source: PubChem BioAssay
# Calls of active or inactive are those of the source.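 Rule for the calls, unless noted: active = GFP response above 150% of the DMSO level; inconclusive = fewer than 70 events counted for a yeast strain; inactive = the rest.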
# Key:
# [1] = RPL19A-GFP modulators, yeast TOR pathway, confirmation, cell-based, S. cerevisiae, flow cytometry, cherry picks, mother/daughter gates (AID 2270;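 active = GFP response below 50% of the DMSO control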); conditions: S. cerevisiae RPL19A-GFP strain, 3 h, at 10 µM, stronger effect = lower value, 100 = same GFP as DMSO wells
# [2] = LAP4-GFP expression modulators in yeast, confirmation, cell-based, cherry picks, flow cytometry, mother/daughter gates (AID 2271;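 active = GFP response above 150% of the DMSO control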;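 note: ratio of sample to DMSO plate mean so 100% equals DMSO level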); conditions: S. cerevisiae LAP4-GFP strain, 3 h, at 10 µM, stronger effect = higher value, 100 means same as DMSO control
# Outline: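 Test system: GFP-fusion yeast strain / Amount: 0.2 OD600 cells / Buffer or medium: SC medium / Dosing: 10 µM single dose / Incubation: compound exposure 3 h at 30 °C, end-over-end rotation / Detection: HT flow cytometry, GFP fluorescence channel / Evaluation: median GFP fluorescence as percent of plate-mean DMSO wells / Control set: DMSO-only negative wells, rapamycin 400 ng/mL positive wells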
# [3] = modulators of MEP2-GFP levels in yeast, confirmation, S. cerevisiae, flow cytometry GFP, cherry picks (AID 2272;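 active = GFP response above 150% of the DMSO control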;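 note: ratio of well signal to plate DMSO mean so 100% equals DMSO level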); conditions: S. cerevisiae MEP2-GFP strain, 3 h, at 10 µM, stronger effect = higher value
# [4] = AGP1-GFP expression modulators, hit retest, confirmation, cell-based, flow cytometry, S. cerevisiae, cherry picks (AID 2273);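 note: median GFP channel fluorescence over the whole cell population gate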; conditions: S. cerevisiae AGP1-GFP strain, 3 h, at 10 µM
# [5] = modulators of CIT2-GFP expression in yeast, confirmation, S. cerevisiae, GFP fusion, cherry picks, mother/daughter gates (AID 2274); conditions: S. cerevisiae CIT2-GFP strain, flow cytometry, 3 h, at 10 µM, stronger effect = higher value
# [6] = measured here: daughter cell gate
# [7] = measured here: mother cell gate
# [8] = measured here: daughter cell gate response
# [9] = measured here: mother cell gate response
Compound,GFP response vs DMSO [1],"GFP response vs DMSO [1, 6] [%]","GFP response vs DMSO [1, 7] [%]",GFP response relative to DMSO [2],"GFP response relative to DMSO [2, 8] [%]","GFP response relative to DMSO [2, 9] [%]",GFP response vs DMSO [3],"GFP response, % of DMSO [4]","GFP response, % of DMSO [5]","GFP response, % of DMSO [5, 6] [%]","GFP response, % of DMSO [5, 7] [%]"
Fc1ccc(C2CC(c3ccccc3)n3ncnc3N2)cc1 (configuration not stated),96.8% (inactive),95.3,98,93.8% (inactive),94.1,97.2,100% (inactive),94.3% (inactive),92.6% (inactive),94.8,91.2
CCN(CC)Cc1csc2ccc(Br)cc12,98.4% (inactive),97.8,98.2,96.2% (inactive),97.2,99.3,102% (inactive),100% (inactive),97.8% (inactive),96.5,98.7
CCOC(=O)C1C(=O)C=C(c2ccc(C)cc2)CC1c1ccco1 (configuration not stated),99.9% (inactive),97.8,101,109% (inactive),103,112,102% (inactive),102% (inactive),95.2% (inactive),91.5,96.6
COc1ccc(CCNc2nc(-c3sc(C)nc3C)cs2)cc1OC,96.6% (inactive),97.6,95.4,106% (inactive),104,105,102% (inactive),93.7% (inactive),101% (inactive),103,99.7
COc1cc(-c2noc(-c3cccc(Cl)c3)n2)cc(OC)c1OC,96.2% (inactive),97,95.8,90.6% (inactive),88.2,91.3,103% (inactive),99.5% (inactive),101% (inactive),101,103
Nc1ccc(C(=O)N/N=C/c2ccccc2)cc1,105% (inactive),102,106,102% (inactive),99.1,102,101% (inactive),108% (inactive),100% (inactive),101,99.3
COc1ccc(C(=O)Nc2c(N)nc[nH]c2=O)cc1,102% (inactive),99.3,99,97% (inactive),97.5,97.3,105% (inactive),103% (inactive),105% (inactive),103,102
CCc1cccc2sc(N3CCN(C(=O)c4ccc([N+](=O)[O-])o4)CC3)nc12,82.5% (inactive),85.9,70.2,251% (active),125,222,172% (inactive),108% (inactive),108% (inactive),99.3,102
COc1ccc(CN2CCSc3sccc3C2=O)cc1,93.2% (inactive),90.7,93.9,110% (inactive),109,112,92.6% (inactive),97.3% (inactive),102% (inactive),103,102
CC(=O)Oc1ccc(N2C(=O)C3C4C=CC(O4)C3C2=O)cc1 (configuration not stated),98.2% (inactive),99.1,98.9,102% (inactive),101,101,107% (inactive),96.8% (inactive),99.7% (inactive),99.1,99.7
COc1ccccc1NC(=O)c1ccc([N+](=O)[O-])o1,102% (inactive),102,101,120% (inactive),115,122,102% (inactive),99.3% (inactive),107% (inactive),108,106
Cc1cc(C)c(S(=O)(=O)ON2C(=O)c3ccccc3C2=O)cc1C,88.4% (inactive),90.8,76.7,255% (active),209,252,114% (inactive),97.5% (inactive),102% (inactive),98.3,71.1
O=C(Sc1cccc2cccnc12)c1ccccc1Br,96.8% (inactive),92.3,98.5,151% (active),144,153,122% (inactive),95.8% (inactive),114% (inactive),115,112
O=C1Nc2ccc(Br)cc2/C1=C/C(=O)c1ccc2c(c1)OCO2,101% (inactive),99.4,98.9,125% (inactive),117,130,105% (inactive),94.5% (inactive),101% (inactive),101,96.1
CCOCCCNC(=O)/C(C#N)=C/c1ccc([N+](=O)[O-])o1,118% (inactive),91.2,87.9,212% (active),132,129,285% (active),122% (inactive),182% (active),114,110
O=C1CC(Sc2nnc(-c3ccccc3)o2)C(=O)N1c1ccccc1 (configuration not stated),99.9% (inactive),98.7,100,106% (inactive),105,107,102% (inactive),98.7% (inactive),97.8% (inactive),99.7,93.4
CS(=O)(=O)Nc1ccc(C2=NN(S(C)(=O)=O)C(c3ccccc3)C2)cc1 (configuration not stated),98.7% (inactive),98.1,98.6,133% (inactive),138,129,157% (inactive),115% (inactive),114% (inactive),112,114
